From ChEMBL document CHEMBL5653631, “A Potent and Selective ULK1 Inhibitor Suppresses Autophagy and Sensitizes Cancer Cells to Nutrient Stress” (iScience, 2018)
Each block holds one compound with its values, some of them ahead of it.

Legend:
[1] = molecular target: T1, Beta-adrenergic receptor kinase 1 (Homo sapiens) (UniProt P25098); assay: Inhibition of human recombinant BARK1 at 500 nM in presence of ATP by radiometric assay relative to control
T1 sequence (whole entry): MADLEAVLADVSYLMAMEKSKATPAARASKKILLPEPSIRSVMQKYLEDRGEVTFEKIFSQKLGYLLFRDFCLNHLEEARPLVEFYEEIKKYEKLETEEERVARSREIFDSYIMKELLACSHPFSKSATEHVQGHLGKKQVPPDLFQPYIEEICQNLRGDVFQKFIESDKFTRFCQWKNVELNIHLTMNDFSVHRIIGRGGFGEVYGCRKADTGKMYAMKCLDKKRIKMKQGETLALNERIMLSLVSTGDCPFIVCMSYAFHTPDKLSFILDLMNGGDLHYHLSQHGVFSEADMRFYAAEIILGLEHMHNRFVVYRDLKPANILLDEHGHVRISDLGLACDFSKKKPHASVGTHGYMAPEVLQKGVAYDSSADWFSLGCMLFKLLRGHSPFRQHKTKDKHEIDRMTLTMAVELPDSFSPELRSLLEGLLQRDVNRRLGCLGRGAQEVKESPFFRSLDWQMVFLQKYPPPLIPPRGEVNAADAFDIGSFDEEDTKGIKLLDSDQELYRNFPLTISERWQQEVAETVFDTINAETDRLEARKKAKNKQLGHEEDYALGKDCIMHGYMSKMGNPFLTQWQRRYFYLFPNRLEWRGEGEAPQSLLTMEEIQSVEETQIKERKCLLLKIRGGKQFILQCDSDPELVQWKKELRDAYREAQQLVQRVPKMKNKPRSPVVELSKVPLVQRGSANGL
How it was run: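 Part of a radiometric in vitro activity panel of 327 recombinant human kinases. Each kinase was tested in duplicate at one inhibitor concentration. Activity remaining was expressed as a percentage of the vehicle control, and percent inhibition was taken as 100 minus that value.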

[2] = molecular target: Calcium/calmodulin-dependent protein kinase type II subunit alpha (Homo sapiens) (UniProt Q9UQM7); assay: Inhibition of human recombinant CaMK2a at 500 nM in presence of ATP by radiometric assay relative to control
[3] = molecular target: Receptor tyrosine-protein kinase erbB-4 (Homo sapiens) (UniProt Q15303); assay: Inhibition of human recombinant ErbB4 at 500 nM related to control ULK1
[4] = molecular target: Protein kinase C theta type (Homo sapiens) (UniProt Q04759); assay: Inhibition of human recombinant PKCt at 500 nM related to control ULK1
[5] = molecular target: Platelet-derived growth factor receptor beta (Homo sapiens) (UniProt P09619); assay: Inhibition of human recombinant PDGFRb at 15 nM in presence of ATP by radiometric assay relative to control
[6] = molecular target: T2, Inhibitor of nuclear factor kappa-B kinase subunit alpha (Homo sapiens) (UniProt O15111); assay: Inhibition of human recombinant IKKa at 15 nM related to control ULK1
T2 sequence (whole entry): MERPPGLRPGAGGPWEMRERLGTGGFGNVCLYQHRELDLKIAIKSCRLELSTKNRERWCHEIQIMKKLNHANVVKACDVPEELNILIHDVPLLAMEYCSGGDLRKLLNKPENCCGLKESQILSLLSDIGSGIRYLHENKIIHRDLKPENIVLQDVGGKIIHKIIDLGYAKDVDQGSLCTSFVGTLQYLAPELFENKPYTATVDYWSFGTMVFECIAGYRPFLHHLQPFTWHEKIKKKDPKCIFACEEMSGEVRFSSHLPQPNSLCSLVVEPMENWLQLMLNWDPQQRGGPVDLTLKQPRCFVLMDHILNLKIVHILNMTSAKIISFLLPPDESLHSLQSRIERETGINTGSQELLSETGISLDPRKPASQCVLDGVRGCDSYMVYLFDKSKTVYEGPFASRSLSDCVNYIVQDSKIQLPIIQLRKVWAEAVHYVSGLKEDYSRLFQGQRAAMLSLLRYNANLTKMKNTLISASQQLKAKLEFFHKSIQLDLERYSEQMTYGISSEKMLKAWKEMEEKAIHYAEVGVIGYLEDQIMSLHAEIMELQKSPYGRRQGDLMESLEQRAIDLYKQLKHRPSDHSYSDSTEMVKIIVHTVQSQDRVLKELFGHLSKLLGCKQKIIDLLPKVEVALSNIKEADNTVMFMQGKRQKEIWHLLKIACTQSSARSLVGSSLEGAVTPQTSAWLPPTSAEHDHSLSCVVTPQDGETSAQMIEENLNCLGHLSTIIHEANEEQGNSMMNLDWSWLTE

[7] = molecular target: Hepatocyte growth factor receptor MET (Homo sapiens) (UniProt P08581); assay: Inhibition of human recombinant MET at 15 nM in presence of ATP by radiometric assay relative to control
[8] = molecular target: Serine/threonine-protein kinase Chk2 (Homo sapiens) (UniProt O96017); assay: Inhibition of human recombinant CHK2 at 40 nM in presence of ATP by radiometric assay relative to control
[9] = molecular target: Tyrosine-protein kinase CSK (Homo sapiens) (UniProt P41240); assay: Inhibition of human recombinant CSK at 40 nM in presence of ATP by radiometric assay relative to control
[10] = molecular target: Vascular endothelial growth factor receptor 3 (Homo sapiens) (UniProt P35916); assay: Inhibition of human recombinant FLT4 at 40 nM in presence of ATP by radiometric assay relative to control
[11] = molecular target: Mitogen-activated protein kinase kinase kinase 10 (Homo sapiens) (UniProt Q02779); assay: Inhibition of human recombinant MLK2 at 40 nM in presence of ATP by radiometric assay relative to control
[12] = molecular target: Serine/threonine-protein kinase PAK 3 (Homo sapiens) (UniProt O75914); assay: Inhibition of human recombinant PAK3 at 40 nM in presence of ATP by radiometric assay relative to control
[13] = molecular target: [Pyruvate dehydrogenase (acetyl-transferring)] kinase isozyme 4, mitochondrial (Homo sapiens) (UniProt Q16654); assay: Inhibition of human recombinant PDHK4 at 40 nM in presence of ATP by radiometric assay relative to control
[14] = molecular target: Serine/threonine-protein kinase pim-2 (Homo sapiens) (UniProt Q9P1W9); assay: Inhibition of human recombinant PIM2 at 40 nM in presence of ATP by radiometric assay relative to control
[15] = molecular target: Serine/threonine-protein kinase 24 (Homo sapiens) (UniProt Q9Y6E0); assay: Inhibition of human recombinant MST3 at 40 nM related to control ULK1
[16] = molecular target: Cyclin-dependent kinase 18 (Homo sapiens) (UniProt Q07002); assay: Inhibition of human recombinant PCTAIRE3 at 40 nM related to control ULK1
[17] = molecular target: STE20-like serine/threonine-protein kinase (Homo sapiens) (UniProt Q9H2G2); assay: Inhibition of human recombinant SLK at 40 nM related to control ULK1
Sequence of STE20-like serine/threonine-protein kinase (Homo sapiens) (Q9H2G2 whole entry, looked up): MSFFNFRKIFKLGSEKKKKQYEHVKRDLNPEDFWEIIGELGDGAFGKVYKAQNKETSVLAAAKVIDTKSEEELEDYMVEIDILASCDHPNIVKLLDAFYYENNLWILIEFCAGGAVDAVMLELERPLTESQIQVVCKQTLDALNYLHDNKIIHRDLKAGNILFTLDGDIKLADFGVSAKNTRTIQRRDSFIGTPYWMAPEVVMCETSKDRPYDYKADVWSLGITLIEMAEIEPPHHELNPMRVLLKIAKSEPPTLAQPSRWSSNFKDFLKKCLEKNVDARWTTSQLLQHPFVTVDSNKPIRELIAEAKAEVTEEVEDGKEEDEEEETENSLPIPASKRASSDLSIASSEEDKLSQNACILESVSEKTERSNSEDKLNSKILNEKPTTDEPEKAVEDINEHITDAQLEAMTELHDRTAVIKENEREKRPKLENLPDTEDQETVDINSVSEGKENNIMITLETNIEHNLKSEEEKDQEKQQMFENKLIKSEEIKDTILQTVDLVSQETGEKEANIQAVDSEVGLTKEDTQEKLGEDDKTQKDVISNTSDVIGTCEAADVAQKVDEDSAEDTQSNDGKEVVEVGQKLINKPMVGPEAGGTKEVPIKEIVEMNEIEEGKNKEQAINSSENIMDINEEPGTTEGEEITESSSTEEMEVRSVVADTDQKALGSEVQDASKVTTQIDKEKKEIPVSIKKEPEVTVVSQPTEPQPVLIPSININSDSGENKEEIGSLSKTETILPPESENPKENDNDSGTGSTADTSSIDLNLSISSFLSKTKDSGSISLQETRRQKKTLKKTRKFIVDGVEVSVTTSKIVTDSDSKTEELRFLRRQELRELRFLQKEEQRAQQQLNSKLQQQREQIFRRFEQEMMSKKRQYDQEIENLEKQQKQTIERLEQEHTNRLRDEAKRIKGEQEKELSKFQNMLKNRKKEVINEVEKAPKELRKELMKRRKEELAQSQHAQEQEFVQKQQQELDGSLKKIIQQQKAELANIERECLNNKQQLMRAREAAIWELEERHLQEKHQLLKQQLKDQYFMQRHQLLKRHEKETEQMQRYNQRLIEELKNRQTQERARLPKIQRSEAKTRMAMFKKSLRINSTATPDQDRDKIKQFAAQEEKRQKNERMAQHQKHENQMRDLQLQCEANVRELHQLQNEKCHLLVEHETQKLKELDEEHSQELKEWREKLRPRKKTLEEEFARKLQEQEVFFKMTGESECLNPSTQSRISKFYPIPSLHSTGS

Sequence of Serine/threonine-protein kinase pim-2 (Homo sapiens) (Q9P1W9 whole entry, looked up): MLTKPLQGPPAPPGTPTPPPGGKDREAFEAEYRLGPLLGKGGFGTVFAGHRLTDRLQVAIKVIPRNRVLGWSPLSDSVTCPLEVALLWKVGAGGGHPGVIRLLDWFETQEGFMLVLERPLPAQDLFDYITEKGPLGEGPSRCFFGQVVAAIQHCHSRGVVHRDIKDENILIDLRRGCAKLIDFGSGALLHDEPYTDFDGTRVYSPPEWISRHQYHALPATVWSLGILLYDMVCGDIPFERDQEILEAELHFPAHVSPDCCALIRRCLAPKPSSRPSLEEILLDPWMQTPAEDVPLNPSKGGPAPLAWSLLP
Sequence of Serine/threonine-protein kinase PAK 3 (Homo sapiens) (O75914 whole entry, looked up): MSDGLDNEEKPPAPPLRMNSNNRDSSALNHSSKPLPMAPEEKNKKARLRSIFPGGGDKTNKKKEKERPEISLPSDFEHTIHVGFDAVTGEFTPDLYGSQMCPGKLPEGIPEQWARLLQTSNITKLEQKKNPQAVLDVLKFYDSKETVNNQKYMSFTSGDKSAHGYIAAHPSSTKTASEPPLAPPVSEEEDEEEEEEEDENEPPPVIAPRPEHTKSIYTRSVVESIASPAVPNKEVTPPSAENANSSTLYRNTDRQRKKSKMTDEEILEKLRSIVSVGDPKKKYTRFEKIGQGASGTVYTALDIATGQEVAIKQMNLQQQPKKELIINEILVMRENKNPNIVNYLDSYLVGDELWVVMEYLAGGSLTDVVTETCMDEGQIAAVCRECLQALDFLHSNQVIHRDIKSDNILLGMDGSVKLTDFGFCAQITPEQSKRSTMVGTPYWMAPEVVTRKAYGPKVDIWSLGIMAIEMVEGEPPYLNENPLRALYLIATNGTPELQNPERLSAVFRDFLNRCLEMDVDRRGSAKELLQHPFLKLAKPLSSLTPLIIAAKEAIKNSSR
Sequence of Serine/threonine-protein kinase 24 (Homo sapiens) (Q9Y6E0 whole entry, looked up): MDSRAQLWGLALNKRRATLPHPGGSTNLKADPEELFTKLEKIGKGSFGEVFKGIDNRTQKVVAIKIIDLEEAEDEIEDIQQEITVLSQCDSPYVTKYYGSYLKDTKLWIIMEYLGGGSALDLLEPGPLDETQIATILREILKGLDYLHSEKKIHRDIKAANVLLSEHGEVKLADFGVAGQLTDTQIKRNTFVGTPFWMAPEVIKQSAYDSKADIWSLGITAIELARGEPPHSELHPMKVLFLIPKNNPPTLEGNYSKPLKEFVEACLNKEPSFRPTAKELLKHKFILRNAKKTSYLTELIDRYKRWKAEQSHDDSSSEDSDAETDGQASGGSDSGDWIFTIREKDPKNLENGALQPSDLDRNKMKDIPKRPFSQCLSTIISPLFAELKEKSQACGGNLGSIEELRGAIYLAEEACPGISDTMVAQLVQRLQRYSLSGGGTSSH
Sequence of Tyrosine-protein kinase CSK (Homo sapiens) (P41240 2-450 limits assumed): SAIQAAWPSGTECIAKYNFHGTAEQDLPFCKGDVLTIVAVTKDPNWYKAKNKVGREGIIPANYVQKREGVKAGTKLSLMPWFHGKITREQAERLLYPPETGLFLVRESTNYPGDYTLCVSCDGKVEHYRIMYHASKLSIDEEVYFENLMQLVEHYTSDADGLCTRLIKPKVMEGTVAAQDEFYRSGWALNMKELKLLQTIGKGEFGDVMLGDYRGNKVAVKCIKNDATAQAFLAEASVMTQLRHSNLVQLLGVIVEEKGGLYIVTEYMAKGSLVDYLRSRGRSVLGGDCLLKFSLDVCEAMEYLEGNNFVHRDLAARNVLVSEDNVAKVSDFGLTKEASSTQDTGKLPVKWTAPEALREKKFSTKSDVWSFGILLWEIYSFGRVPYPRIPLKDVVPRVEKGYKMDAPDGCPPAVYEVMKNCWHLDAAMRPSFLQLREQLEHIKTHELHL
Sequence of Protein kinase C theta type (Homo sapiens) (Q04759 whole entry, looked up): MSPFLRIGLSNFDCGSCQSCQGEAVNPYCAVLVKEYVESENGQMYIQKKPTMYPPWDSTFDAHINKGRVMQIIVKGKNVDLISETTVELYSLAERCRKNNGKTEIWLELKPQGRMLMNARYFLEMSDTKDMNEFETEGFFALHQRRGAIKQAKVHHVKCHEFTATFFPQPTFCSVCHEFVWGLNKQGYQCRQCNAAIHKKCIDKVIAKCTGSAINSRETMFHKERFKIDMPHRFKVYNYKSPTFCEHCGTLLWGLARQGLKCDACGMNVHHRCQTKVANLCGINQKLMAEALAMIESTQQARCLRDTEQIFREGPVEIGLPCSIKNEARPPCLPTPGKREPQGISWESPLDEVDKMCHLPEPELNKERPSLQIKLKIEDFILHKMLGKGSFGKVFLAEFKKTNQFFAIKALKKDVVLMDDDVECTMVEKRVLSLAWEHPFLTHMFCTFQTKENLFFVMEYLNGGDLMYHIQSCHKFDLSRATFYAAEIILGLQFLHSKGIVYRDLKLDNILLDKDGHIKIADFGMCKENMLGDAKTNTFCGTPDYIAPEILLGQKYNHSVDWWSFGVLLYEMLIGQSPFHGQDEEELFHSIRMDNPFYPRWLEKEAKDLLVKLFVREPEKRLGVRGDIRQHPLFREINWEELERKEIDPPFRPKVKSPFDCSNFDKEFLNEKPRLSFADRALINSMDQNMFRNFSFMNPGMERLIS
Sequence of Vascular endothelial growth factor receptor 3 (Homo sapiens) (P35916 whole entry): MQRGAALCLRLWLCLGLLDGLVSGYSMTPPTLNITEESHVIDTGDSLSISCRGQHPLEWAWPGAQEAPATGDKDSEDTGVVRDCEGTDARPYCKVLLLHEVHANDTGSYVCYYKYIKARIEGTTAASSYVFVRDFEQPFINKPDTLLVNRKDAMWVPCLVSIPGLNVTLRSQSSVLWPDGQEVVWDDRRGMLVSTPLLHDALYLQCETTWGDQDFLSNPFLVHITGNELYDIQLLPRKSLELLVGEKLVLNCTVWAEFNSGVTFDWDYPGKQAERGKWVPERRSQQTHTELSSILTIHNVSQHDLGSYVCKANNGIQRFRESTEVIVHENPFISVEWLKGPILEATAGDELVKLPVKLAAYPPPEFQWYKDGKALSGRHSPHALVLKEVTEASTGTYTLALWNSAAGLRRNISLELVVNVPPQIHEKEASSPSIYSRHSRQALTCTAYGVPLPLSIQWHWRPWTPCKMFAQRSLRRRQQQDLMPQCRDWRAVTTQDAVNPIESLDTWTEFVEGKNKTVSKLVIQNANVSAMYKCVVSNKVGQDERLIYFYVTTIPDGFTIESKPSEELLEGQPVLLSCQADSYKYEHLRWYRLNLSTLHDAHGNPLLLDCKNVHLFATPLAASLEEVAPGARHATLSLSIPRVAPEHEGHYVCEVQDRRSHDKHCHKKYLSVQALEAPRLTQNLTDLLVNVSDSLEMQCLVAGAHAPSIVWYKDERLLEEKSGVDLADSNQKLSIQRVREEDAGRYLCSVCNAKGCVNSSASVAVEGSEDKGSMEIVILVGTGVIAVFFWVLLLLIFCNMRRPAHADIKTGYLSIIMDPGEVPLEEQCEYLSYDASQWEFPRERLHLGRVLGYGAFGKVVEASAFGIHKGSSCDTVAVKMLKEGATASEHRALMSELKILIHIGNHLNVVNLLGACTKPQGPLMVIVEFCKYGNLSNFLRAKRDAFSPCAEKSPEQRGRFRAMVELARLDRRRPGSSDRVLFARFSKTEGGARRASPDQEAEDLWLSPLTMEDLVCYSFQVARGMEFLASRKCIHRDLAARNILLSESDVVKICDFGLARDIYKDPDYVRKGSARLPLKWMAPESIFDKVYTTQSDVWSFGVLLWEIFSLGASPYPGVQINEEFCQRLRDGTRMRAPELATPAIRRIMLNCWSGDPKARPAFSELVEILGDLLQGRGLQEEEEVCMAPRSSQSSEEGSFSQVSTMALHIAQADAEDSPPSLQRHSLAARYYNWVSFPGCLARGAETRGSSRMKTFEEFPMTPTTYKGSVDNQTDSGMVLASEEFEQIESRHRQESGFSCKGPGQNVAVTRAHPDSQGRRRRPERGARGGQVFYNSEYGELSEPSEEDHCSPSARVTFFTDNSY

- inhibition [1]: 8%
- inhibition [2]: 0%
- fold change (FC) [3]: 0
- fold change (FC) [4]: 0
SMILES: CNC(=O)c1ccccc1Oc1nc(Nc2cc(OC)c(OC)c(OC)c2)ncc1Br

- inhibition [5]: 0%
- fold change (FC) [6]: 0.01
- inhibition [7]: 0%
SMILES: CC(C)[C@H](NC(=O)c1cc(-c2cnn3cc(-c4ccc(OCCN5CCCCC5)cc4)cnc23)cs1)C(F)(F)F

- inhibition [8]: 0%
- inhibition [9]: 0%
- inhibition [10]: 19%
- inhibition [11]: 0%
- inhibition [12]: 0%
- inhibition [13]: 0%
- inhibition [14]: 3%
- fold change (FC) [15]: 0.27
- fold change (FC) [16]: 0.42
- fold change (FC) [17]: 0
SMILES: O=C(N[C@@H](C1CC1)C(F)(F)F)c1cc(-c2cnn3cc(-c4ccc(F)cc4)cnc23)cs1
